From ChEMBL document CHEMBL3351868, “Structure-affinity relationships and pharmacological characterization of new alkyl-resorcinol cannabinoid receptor ligands: Identification of a dual cannabinoid receptor/TRPA1 channel agonist” (Bioorg Med Chem, 2014)
Activity calls are given as the source filed them. The rule behind the calls is not given here.

Tests used:
[1] = Cytotoxicity against mouse NIH/3T3 cells after 24 hrs by neutral red assay; assay type: cell-based; settings: NIH3T3, 24 h
How it was run: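 NIH3T3 mouse fibroblasts in DMEM with 10% FCS were seeded and after 24 h exposed to compound in DMSO (5-200 µM, six replicates) for 24 h. Viability measured by neutral red uptake (3 h dye incubation, then acetic acid/ethanol extraction). IC50 derived.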

[2] = target: T1, Cannabinoid receptor 2 (Homo sapiens, UniProt P34972); assay: Agonist activity at human recombinant CB2 receptor expressed in CHO cell membranes by [35S]GTPgammaS binding assay; assay type: functional
T1 sequence (P34972 whole entry): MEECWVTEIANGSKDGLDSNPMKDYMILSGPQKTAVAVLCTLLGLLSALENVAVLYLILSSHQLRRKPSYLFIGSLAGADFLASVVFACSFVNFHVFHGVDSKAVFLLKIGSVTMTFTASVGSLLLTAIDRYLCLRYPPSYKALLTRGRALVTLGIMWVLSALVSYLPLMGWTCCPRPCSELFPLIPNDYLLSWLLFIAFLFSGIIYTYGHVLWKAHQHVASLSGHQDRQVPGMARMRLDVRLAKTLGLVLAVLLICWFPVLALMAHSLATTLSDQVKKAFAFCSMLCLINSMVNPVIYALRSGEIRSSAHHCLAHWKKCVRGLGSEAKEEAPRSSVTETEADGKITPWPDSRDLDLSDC
How it was run: (§1)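 Membranes from CHO cells stably expressing human CB1 or CB2, 50 µg protein per well, in Tris buffer with 100 mM NaCl, 5 mM MgCl2, 1 mM DTT, 1 mM EDTA, 0.1% BSA, pH 7.4. Incubated 60 min at 30°C with 0.1 nM [35S]GTPγS, 30 µM GDP and compound in DMSO. Nonspecific binding defined with 30 µM GTPγS. Filtration and scintillation counting. Percent change relative to DMSO control, n=6. EC50/Emax from sigmoidal fit.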

[3] = target: T2, Transient receptor potential cation channel subfamily V member 1 (Homo sapiens, UniProt Q8NER1); assay: Agonist activity at human recombinant TRPV1 expressed in HEK293 cells assessed as increase in intracellular calcium level by fluorescence assay relative to ionomycin; assay type: cell-based
T2 sequence (Q8NER1 whole entry): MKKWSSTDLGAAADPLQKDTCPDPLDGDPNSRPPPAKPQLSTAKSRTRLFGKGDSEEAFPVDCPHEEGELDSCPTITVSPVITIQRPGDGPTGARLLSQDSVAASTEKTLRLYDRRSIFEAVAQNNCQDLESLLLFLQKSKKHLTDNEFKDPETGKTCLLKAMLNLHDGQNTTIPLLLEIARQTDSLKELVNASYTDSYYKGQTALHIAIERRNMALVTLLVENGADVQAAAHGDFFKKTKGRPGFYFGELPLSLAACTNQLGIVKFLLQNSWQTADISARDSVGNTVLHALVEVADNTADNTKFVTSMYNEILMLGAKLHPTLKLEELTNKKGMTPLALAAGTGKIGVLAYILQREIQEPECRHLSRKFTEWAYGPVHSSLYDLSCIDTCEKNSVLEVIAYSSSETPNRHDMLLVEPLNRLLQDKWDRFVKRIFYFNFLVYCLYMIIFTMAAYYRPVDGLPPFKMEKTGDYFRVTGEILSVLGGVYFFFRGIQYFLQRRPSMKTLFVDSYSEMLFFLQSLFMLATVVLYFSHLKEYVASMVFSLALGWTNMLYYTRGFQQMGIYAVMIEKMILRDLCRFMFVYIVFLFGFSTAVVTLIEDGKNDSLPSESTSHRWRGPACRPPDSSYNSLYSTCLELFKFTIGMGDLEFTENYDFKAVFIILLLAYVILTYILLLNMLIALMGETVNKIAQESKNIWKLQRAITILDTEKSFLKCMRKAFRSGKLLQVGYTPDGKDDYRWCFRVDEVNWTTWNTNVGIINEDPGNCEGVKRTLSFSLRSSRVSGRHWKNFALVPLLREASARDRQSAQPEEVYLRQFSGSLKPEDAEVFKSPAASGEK
How it was run: (§2)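 HEK293 cells stably expressing human TRPV1 were loaded with Fluo-4-AM (4 µM, 1 h, room temperature). Cells stirred in Tyrode's buffer pH 7.4; fluorescence read at ex 488/em 516 nm, 25 °C. Wild-type HEK293 response subtracted. Efficacy as percent of 4 µM ionomycin. EC50 from sigmoidal fit, n=3.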

[4] = target: T1, Cannabinoid receptor 2; assay: Displacement of [3H]CP-55,940 from human recombinant CB2 receptor expressed in HEK293 cell membranes
[5] = test system: Mus musculus; assay: Toxicity in Swiss-Webster mouse formalin-induced pain model assessed as induction of abdominal writhing at >4 mg/kg, ip; assay type: organism-based, Abdomen; settings: in vivo
How it was run: (§3)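 Mice received compound or vehicle (0.9% NaCl) i.p. 10 min before formalin (1.25%) injected subcutaneously into the hind paw. Lifting, favouring, licking, shaking and flinching were scored blind as total duration per 5-min bin over 60 min. 8-10 animals per group; one-way ANOVA with Bonferroni test.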

[6] = target: T3, Cannabinoid receptor 1 (Homo sapiens, UniProt P21554); assay: Agonist activity at human recombinant CB1 receptor expressed in CHO cell membranes assessed as stimulation of [35S]GTPgammaS binding relative to basal level; assay type: functional; how it was run: as §1
T3 sequence (P21554 whole entry): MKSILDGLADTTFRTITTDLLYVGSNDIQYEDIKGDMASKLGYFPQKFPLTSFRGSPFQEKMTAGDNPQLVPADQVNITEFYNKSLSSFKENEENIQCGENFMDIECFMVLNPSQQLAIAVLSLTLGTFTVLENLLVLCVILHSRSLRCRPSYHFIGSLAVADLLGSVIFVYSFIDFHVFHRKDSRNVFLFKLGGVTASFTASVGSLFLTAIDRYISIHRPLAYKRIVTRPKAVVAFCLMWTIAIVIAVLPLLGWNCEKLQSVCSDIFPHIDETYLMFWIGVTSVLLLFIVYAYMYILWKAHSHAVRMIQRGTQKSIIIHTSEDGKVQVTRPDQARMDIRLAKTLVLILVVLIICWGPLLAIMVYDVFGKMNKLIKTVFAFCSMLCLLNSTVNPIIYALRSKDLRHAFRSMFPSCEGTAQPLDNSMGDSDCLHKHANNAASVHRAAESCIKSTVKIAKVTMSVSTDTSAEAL

[7] = target: T3, Cannabinoid receptor 1; assay: Agonist activity at human recombinant CB1 receptor expressed in CHO cell membranes by [35S]GTPgammaS binding assay; assay type: functional; how it was run: as §1
[8] = target: T2, Transient receptor potential cation channel subfamily V member 1; assay: Agonist activity at human recombinant TRPV1 expressed in HEK293 cells assessed as increase in intracellular calcium level by fluorescence assay; assay type: cell-based; how it was run: as §2
[9] = test system: Mus musculus; assay: Antinociceptive activity in Swiss-Webster mouse assessed as reduction in second phase of formalin-induced nociceptive behavior at 3 and 4 mg/kg, ip; assay type: functional, organism-based; parameters: dose 4 mg/kg; how it was run: as §3
[10] = organism: Homo sapiens; assay: Selectivity index, ratio of Ki for human recombinant CB2 receptor to Ki for human recombinant CB1 receptor
[11] = target: T4, Transient receptor potential cation channel subfamily A member 1 (Rattus norvegicus, UniProt Q6RI86); assay: Antagonist activity at rat recombinant TRPA1 expressed in HEK293 cells assessed as reduction in isothiocynate-induced increase in intracellular calcium response by fluorescence assay; assay type: cell-based
T4 sequence (Q6RI86 whole entry): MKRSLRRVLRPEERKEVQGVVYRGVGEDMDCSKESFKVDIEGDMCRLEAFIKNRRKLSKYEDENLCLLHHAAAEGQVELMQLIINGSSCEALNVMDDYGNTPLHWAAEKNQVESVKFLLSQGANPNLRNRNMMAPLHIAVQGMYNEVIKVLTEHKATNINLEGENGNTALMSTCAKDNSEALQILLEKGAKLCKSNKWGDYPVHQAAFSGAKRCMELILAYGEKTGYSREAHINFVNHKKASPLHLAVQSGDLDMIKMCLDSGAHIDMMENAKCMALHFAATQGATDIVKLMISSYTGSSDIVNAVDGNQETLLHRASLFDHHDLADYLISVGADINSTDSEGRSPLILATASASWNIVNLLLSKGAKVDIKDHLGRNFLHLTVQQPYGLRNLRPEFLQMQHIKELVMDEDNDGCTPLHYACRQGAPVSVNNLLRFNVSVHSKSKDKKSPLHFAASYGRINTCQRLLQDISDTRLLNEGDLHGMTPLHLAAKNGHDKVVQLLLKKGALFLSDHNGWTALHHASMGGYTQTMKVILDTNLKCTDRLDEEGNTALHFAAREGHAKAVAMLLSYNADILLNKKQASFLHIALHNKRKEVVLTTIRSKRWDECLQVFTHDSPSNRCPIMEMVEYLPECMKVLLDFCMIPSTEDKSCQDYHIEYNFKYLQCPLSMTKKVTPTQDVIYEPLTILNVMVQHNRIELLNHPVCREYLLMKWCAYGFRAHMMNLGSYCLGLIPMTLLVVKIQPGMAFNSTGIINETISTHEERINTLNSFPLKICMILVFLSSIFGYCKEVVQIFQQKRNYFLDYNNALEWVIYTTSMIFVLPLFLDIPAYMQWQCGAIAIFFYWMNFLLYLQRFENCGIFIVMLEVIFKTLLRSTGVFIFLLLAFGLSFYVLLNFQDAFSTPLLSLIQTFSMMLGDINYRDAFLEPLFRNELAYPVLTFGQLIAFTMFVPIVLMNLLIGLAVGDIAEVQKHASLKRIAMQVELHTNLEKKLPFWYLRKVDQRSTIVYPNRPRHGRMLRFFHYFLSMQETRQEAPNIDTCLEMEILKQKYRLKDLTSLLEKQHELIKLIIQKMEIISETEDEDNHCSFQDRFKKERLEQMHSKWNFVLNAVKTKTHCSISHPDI
How it was run: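 Rat TRPA1-HEK293 cells loaded with Fluo-4 in Tyrode's buffer pH 7.4, 25 °C. Compound given as a 5 min pre-incubation before 100 µM allyl isothiocyanate. IC50 for half-maximal inhibition of the agonist-evoked [Ca2+]i rise, n=3.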

[12] = target: T4, Transient receptor potential cation channel subfamily A member 1; assay: Agonist activity at rat recombinant TRPA1 expressed in HEK293 cells assessed as increase in intracellular calcium level by fluorescence assay; assay type: cell-based
How it was run: as §2, with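 “expressing rat TRPA1” for “expressing human TRPV1”, “7.4; [Ca2+]i” for “7.4;”, “of 100” for “of 4”, “µM allyl isothiocyanate.” for “µM ionomycin.”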

[13] = test system: Mus musculus; assay: Antinociceptive activity in Swiss-Webster mouse assessed as reduction in second phase of formalin-induced nociceptive behavior at 4 mg/kg, ip after 40 mins; assay type: functional, organism-based; parameters: dose 4 mg/kg; how it was run: as §3
[14] = target: Transient receptor potential cation channel subfamily A member 1 (Rattus norvegicus) (UniProt Q6RI86); assay: Agonist activity at rat recombinant TRPA1 expressed in HEK293 cells assessed as increase in intracellular calcium level by fluorescence assay relative to isothiocyanate; assay type: cell-based
Transient receptor potential cation channel subfamily A member 1 (Rattus norvegicus), sequence (Q6RI86 whole entry): as above
How it was run: as §2, with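 “expressing rat TRPA1” for “expressing human TRPV1”, “7.4; [Ca2+]i” for “7.4;”, “of 100” for “of 4”, “µM allyl isothiocyanate.” for “µM ionomycin.”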

[15] = target: T2, Transient receptor potential cation channel subfamily V member 1; assay: Antagonist activity against human recombinant TRPV1 expressed in HEK293 cells assessed as reduction in capsaicin-induced intracellular calcium response pre-incubated 5 mins before capsaicin addition by fluorescence assay; assay type: cell-based
How it was run: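 Human TRPV1-HEK293 cells loaded with Fluo-4 in Tyrode's buffer pH 7.4, 25 °C. Compound added 5 min before 0.1 µM capsaicin. IC50 taken as half-maximal inhibition of the capsaicin-induced [Ca2+]i rise, n=3.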

[16] = target: T1, Cannabinoid receptor 2; assay: Agonist activity at human recombinant CB2 receptor expressed in CHO cell membranes assessed as stimulation of [35S]GTPgammaS binding relative to basal level; assay type: functional; how it was run: as §1
[17] = target: T3, Cannabinoid receptor 1; assay: Displacement of [3H]CP-55,940 from human recombinant CB1 receptor expressed in HEK293 cell membranes
[18] = organism: Homo sapiens; assay: Selectivity index, ratio of Ki for human recombinant CB1 receptor to Ki for human recombinant CB2 receptor

C=CCNC(=O)CCCCCCCOc1cc(O)cc(C(C)(C)CCCCCC)c1
IC50 [1]: 188000 nM | EC50 [2]: 44.7 nM | Efficacy [3]: 18.6% | Ki [4]: 7.36 nM | Activity [5]: Toxic | Emax [6]: 60.6% | EC50 [7]: 138 nM | EC50 [8]: 6900 nM | Activity [9]: Active | Ratio Ki [10]: 1.02 | IC50 [11]: 7400 nM | EC50 [12]: 2700 nM | Activity [13]: Active | Efficacy [14]: 51.3% | IC50 [15]: 23900 nM | Emax [16]: 13.4% | Ki [17]: 7.22 nM | Ratio Ki [18]: 0.98
